{"source": "ChEMBL document CHEMBL2146382", "about": "“Cytotoxic and antineoplastic activity of timosaponin A-III for human colon cancer cells” (J Nat Prod, 2011)", "key": {"HCT-15 [1]": {"tested_on": "HCT-15", "assay": "Induction of apoptosis in human HCT15 cells assessed as PARP cleavage at 20 uM after 12 to 24 hrs by Western blot analysis", "type": "functional, cell-based", "in_short": "(§1)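 HCT-15 cells in RPMI/10% FBS exposed to test compound at various concentrations; lysates quantified by BCA, 30–50 μg protein run on 10% SDS-PAGE, transferred to PVDF, blocked 1 h in 5% milk/PBST, primary antibodies overnight at 4 °C, HRP anti-mouse IgG 1:1500 for 3 h at room temperature, ECL detection.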"}, "HCT-15 [2]": {"tested_on": "HCT-15", "assay": "Cell cycle arrest in human HCT15 cells assessed as accumulation at S phase at 10 uM after 12 hrs using propidium-iodide staining by flow-cytometry (reference value: 34.7 %)", "type": "functional"}, "HCT-15 [3]": {"tested_on": "HCT-15", "assay": "Cell cycle arrest in human HCT15 cells assessed as increase in cyclin D1 expression up to 10 uM after 12 to 24 hrs by Western blot analysis", "type": "functional, cell-based", "in_short": "as §1"}, "HCT-15 [4]": {"tested_on": "HCT-15", "assay": "Cell cycle arrest in human HCT15 cells assessed as accumulation at G2/M phase at 5 uM after 12 hrs using propidium-iodide staining by flow-cytometry (reference value: 15.7 %)", "type": "functional"}, "HCT-15 [5]": {"tested_on": "HCT-15", "assay": "Cell cycle arrest at G0/G1 phase in human HCT15 cells assessed as suppression of Rb ser807/811 phosphorylation at 5 to 20 uM after 12 to 24 hrs by Western blot analysis", "type": "functional, cell-based", "in_short": "as §1"}, "HCT-15 [6]": {"tested_on": "HCT-15", "assay": "Cell cycle arrest in human HCT15 cells assessed as accumulation at G0/G1 phase at 5 uM after 24 hrs using propidium-iodide staining by flow-cytometry (reference value: 37.0 %)", "type": "functional"}, "HCT-15 [7]": {"tested_on": "HCT-15", "assay": "Induction of apoptosis in human HCT15 cells assessed as change in Bax expression at 5 to 20 uM after 24 hrs by Western blot analysis", "type": "functional, cell-based", "in_short": "as §1"}, "HCT-15 [8]": {"tested_on": "HCT-15", "assay": "Induction of apoptosis in human HCT15 cells assessed as suppression of procaspase-3 expression at 5 to 20 uM after 12 to 24 hrs by Western blot analysis", "type": "functional, cell-based", "in_short": "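HCT-15 cells (RPMI, 10% heat-inactivated FBS, antibiotics-antimycotics, 37 C, 5% CO2) exposed to compound. Cells lysed, protein measured by BCA, 30-50 μg per lane resolved on 10% SDS-PAGE and electroblotted to PVDF. Membranes blocked 1 h in 5% nonfat milk/PBST, probed with primary antibodies overnight at 4 C, then HRP anti-mouse IgG 1:1500 for 3 h at room temperature. Detection by ECL; β-actin antibody available.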"}, "HCT-15 [9]": {"tested_on": "HCT-15", "assay": "Cell cycle arrest in human HCT15 cells assessed as accumulation at S phase at 20 uM after 12 hrs using propidium-iodide staining by flow-cytometry (reference value: 34.7 %)", "type": "functional"}, "HCT-15 [10]": {"tested_on": "HCT-15", "assay": "Cell cycle arrest at M phase in human HCT15 cells assessed as suppression of CDC2 Tyr-15 phosphorylation at 5 to 20 uM after 12 to 24 hrs by Western blot analysis", "type": "functional, cell-based", "in_short": "as §1"}, "HCT-15 [11]": {"tested_on": "HCT-15", "assay": "Cell cycle arrest at G2/M phase in human HCT15 cells assessed as cyclin A down regulation at 5 to 20 uM after 12 to 24 hrs by Western blot analysis", "type": "functional, cell-based", "in_short": "as §1"}, "HCT-15 [12]": {"tested_on": "HCT-15", "assay": "Antineoplastic activity against human HCT15 cells xenografted in nude BALB/c mouse assessed as inhibition of rate of tumor size at 5 mg/kg, ip 3 times a week for 4 weeks relative to control", "type": "functional", "settings": "HCT-15, ip, 672 h, route intraperitoneal", "in_short": "(§2)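 HCT-15 cells (2 × 10^6 in 200 μL medium) implanted subcutaneously in flanks of BALB/c-nu (nu/nu) mice; dosing began at ca. 80 mm3 tumours; groups of five, randomized. 2 or 5 mg/kg given ip three times weekly in ethanol–cremophor–H2O (0.5:0.5:99), vehicle controls; caliper volume (3.14·L·W·H/6) three times weekly for 30 days; Ki-67 immunohistochemistry on tumour sections (1:250, 4 °C overnight, DAB, hematoxylin counterstain).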"}, "HCT-15 [13]": {"tested_on": "HCT-15", "assay": "Cell cycle arrest at G0/G1 phase in human HCT15 cells assessed as decrease in c-Myc expression at 5 to 20 uM after 24 hrs by Western blot analysis", "type": "functional, cell-based", "in_short": "as §1"}, "HCT-15 [14]": {"tested_on": "HCT-15", "assay": "Cell cycle arrest in human HCT15 cells assessed as accumulation at G0/G1 phase at 20 uM after 24 hrs using propidium-iodide staining by flow-cytometry (reference value: 37.0 %)", "type": "functional"}, "HCT-116": {"tested_on": "HCT-116", "assay": "Growth inhibition of human HCT116 cells", "type": "functional, cell-based", "in_short": "(§3)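 SRB assay: cells at 5 × 10^4 cells/mL were exposed to a concentration series for 3 days, fixed with 10% TCA and stained with sulforhodamine B. Survival was expressed as % of solvent-treated control and IC50 taken by nonlinear regression of % survival versus concentration. Media held 10% heat-inactivated FBS plus antibiotics: RPMI (HCT-15, HCT 116, HT-29), RPMI with 25 mM HEPES (SW480, SW620), DMEM (MRC-5, Hs68). Cultures were kept at 37 C, 5% CO2.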"}, "HT-29": {"tested_on": "HT-29", "assay": "Growth inhibition of human HT-29 cells", "type": "functional, cell-based", "in_short": "as §3"}, "HCT-15 [15]": {"tested_on": "HCT-15", "assay": "Cell cycle arrest in human HCT15 cells assessed as accumulation at G2/M phase at 5 uM after 24 hrs using propidium-iodide staining by flow-cytometry (reference value: 22.4 %)", "type": "functional"}, "HCT-15 [16]": {"tested_on": "HCT-15", "assay": "Cell cycle arrest in human HCT15 cells assessed as accumulation at S phase at 10 uM after 24 hrs using propidium-iodide staining by flow-cytometry (reference value: 34.1 %)", "type": "functional"}, "HCT-15 [17]": {"tested_on": "HCT-15", "assay": "Cell cycle arrest in human HCT15 cells assessed as accumulation at G2/M phase at 20 uM after 24 hrs using propidium-iodide staining by flow-cytometry (reference value: 22.4 %)", "type": "functional"}, "HCT-15 [18]": {"tested_on": "HCT-15", "assay": "Cell cycle arrest in human HCT15 cells assessed as accumulation at sub-G1 phase at 20 uM after 12 hrs using propidium-iodide staining by flow-cytometry (reference value: 5.2 %)", "type": "functional"}, "HCT-15 [19]": {"tested_on": "HCT-15", "assay": "Cytotoxicity against human HCT15 cells assessed as dead cells up to 20 uM after 12 to 24 hrs by phase contrast microscopy", "type": "functional, cell-based", "in_short": "(§4)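 HCT-15 cells treated with 0–20 μM for 12 and 24 h, vehicle-treated controls; morphology examined and photographed under phase-contrast microscope.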"}, "HCT-15 [20]": {"tested_on": "HCT-15", "assay": "Cytotoxicity against human HCT15 cells after 3 days", "type": "functional, cell-based", "settings": "HCT-15, 72 h", "in_short": "as §3"}, "SW480": {"tested_on": "SW480", "assay": "Growth inhibition of human SW480 cells", "type": "functional, cell-based", "in_short": "as §3"}, "HCT-15 [21]": {"tested_on": "HCT-15", "assay": "Cell cycle arrest in human HCT15 cells assessed as accumulation at S phase at 5 uM after 12 hrs using propidium-iodide staining by flow-cytometry (reference value: 34.7 %)", "type": "functional"}, "HCT-15 [22]": {"tested_on": "HCT-15", "assay": "Induction of apoptosis in human HCT15 cells assessed as increase in caspase-3 expression at 5 to 20 uM by Western blot analysis", "type": "functional, cell-based", "in_short": "as §1"}, "HCT-15 [23]": {"tested_on": "HCT-15", "assay": "Cytotoxicity against human HCT15 cells assessed as morphological changes with distinct rounded shapes and detachment after 12 to 24 hrs by phase-contrast microscopy", "type": "functional, cell-based", "in_short": "as §4"}, "HCT-15 [24]": {"tested_on": "HCT-15", "assay": "Antineoplastic activity against human HCT15 cells xenografted in nude BALB/c mouse assessed as tumor growth inhibition at 2 to 5 mg/kg, ip 3 times a week for 4 weeks", "type": "functional, organism-based", "in_short": "as §2"}, "HCT-15 [25]": {"tested_on": "HCT-15", "assay": "Cell cycle arrest at G2/M phase in human HCT15 cells assessed as cyclin B1 down regulation at 5 to 20 uM after 12 to 24 hrs by Western blot analysis", "type": "functional, cell-based", "in_short": "as §1"}}, "note": "pIC50: −log10 of the molar value. Calls of active or inactive are those of the source. No cut-off for these calls is given here.", "data": [{"smiles": "C[C@H]1CC[C@@]2(OC1)O[C@H]1C[C@H]3[C@@H]4CC[C@@H]5C[C@@H](O[C@@H]6O[C@H](CO)[C@H](O)[C@H](O)[C@H]6O[C@@H]6O[C@H](CO)[C@@H](O)[C@H](O)[C@H]6O)CC[C@]5(C)[C@H]4CC[C@]3(C)[C@H]1[C@@H]2C", "note": "[TIMOSAPONIN AIII]", "values": [{"measurement": "Activity", "setting": "HCT-15 [1]", "result": "Active"}, {"measurement": "Activity", "setting": "HCT-15 [2]", "result": 18.4, "unit": "%"}, {"measurement": "Activity", "setting": "HCT-15 [3]", "result": "Active"}, {"measurement": "Activity", "setting": "HCT-15 [4]", "result": 20.5, "unit": "%"}, {"measurement": "Activity", "setting": "HCT-15 [5]", "result": "Active"}, {"measurement": "Activity", "setting": "HCT-15 [6]", "result": 36.4, "unit": "%"}, {"measurement": "Activity", "setting": "HCT-15 [7]", "result": "inactive"}, {"measurement": "Activity", "setting": "HCT-15 [8]", "result": "Active"}, {"measurement": "Activity", "setting": "HCT-15 [9]", "result": 4.2, "unit": "%"}, {"measurement": "Activity", "setting": "HCT-15 [10]", "result": "Active"}, {"measurement": "Activity", "setting": "HCT-15 [11]", "result": "Active"}, {"measurement": "inhibition in vivo at 5 mg/kg", "setting": "HCT-15 [12]", "result": 37.3, "unit": "%"}, {"measurement": "Activity", "setting": "HCT-15 [13]", "result": "Active"}, {"measurement": "Activity", "setting": "HCT-15 [14]", "result": 43.4, "unit": "%"}, {"measurement": "pIC50", "setting": "HCT-116", "result": 5.26}, {"measurement": "pIC50", "setting": "HT-29", "result": 4.99}, {"measurement": "Activity", "setting": "HCT-15 [15]", "result": 19.4, "unit": "%"}, {"measurement": "Activity", "setting": "HCT-15 [16]", "result": 15.3, "unit": "%"}, {"measurement": "Activity", "setting": "HCT-15 [17]", "result": 0, "unit": "%"}, {"measurement": "Activity", "setting": "HCT-15 [18]", "result": 41.8, "unit": "%"}, {"measurement": "Activity", "setting": "HCT-15 [19]", "result": "Active"}, {"measurement": "pIC50", "setting": "HCT-15 [20]", "result": 5.21}, {"measurement": "pIC50", "setting": "SW480", "result": 4.88}, {"measurement": "Activity", "setting": "HCT-15 [21]", "result": 22.5, "unit": "%"}, {"measurement": "Activity", "setting": "HCT-15 [22]", "result": "Active"}, {"measurement": "Activity", "setting": "HCT-15 [23]", "result": "Dose-dependent effect"}, {"measurement": "TGI", "setting": "HCT-15 [24]", "result": "Active"}, {"measurement": "Activity", "setting": "HCT-15 [25]", "result": "Active"}]}]}
